# Hits are enriched below; roughly 5.8% of the tested compounds scored in any of these assays.
# IDH1 mut inh: inhibitors of IDH1 R132H reductase, primary screen, biochemical, plate reader, single point; AID 624101, 2012; diaphorase/resazurin fluorescence, 60 min; Isocitrate dehydrogenase [NADP] cytoplasmic (Homo sapiens), O75874; actives 0.18% (n = 70,000); inhibition, % at 10 µM; in the data active means inhibition above about 34%; inconclusive means no clear call, values can overlap the other calls; inactive means below about 11%;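 further: 0% = DMSO and 100% = no enzyme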
# T cruzi growth-1: T. cruzi intracellular proliferation inhibitors, primary screen, cell-based, beta-gal Tulahuen parasites, NIH3T3 host, luminescence; T. cruzi beta-gal in NIH3T3, GalScreen luminescence, 90 h; inhibition, % at 8.34 µM; actives 5.9% (n = 77,000); AID 624255, 2012;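 active means mean inhibition above about 93%, with at least 55% of replicates each passing it, limit read from the data, passing the limit was not always enough; inconclusive means only one of those two conditions holds; inactive means neither condition holds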
# KDM4C inh: inhibitors of GASC-1 (KDM4C) histone demethylase, primary screen, biochemical, single concentration HTS | Lysine-specific demethylase 4C (Homo sapiens), Q9H3R0 | GST-KDM4C 2-372, H3K9me3 peptide, LANCE TR-FRET | inhibition, % at 12.5 µM | actives 0.15% (n = 96,000) | AID 720574, 2013;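 active means mean replicate inhibition above about 25%, with at least 55% of replicates also reaching it, limit read from the data, passing the limit was not always enough; inconclusive means only one of those two conditions met; inactive means neither condition met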
# Target sequence (Q9H3R0 2-372 limits assumed): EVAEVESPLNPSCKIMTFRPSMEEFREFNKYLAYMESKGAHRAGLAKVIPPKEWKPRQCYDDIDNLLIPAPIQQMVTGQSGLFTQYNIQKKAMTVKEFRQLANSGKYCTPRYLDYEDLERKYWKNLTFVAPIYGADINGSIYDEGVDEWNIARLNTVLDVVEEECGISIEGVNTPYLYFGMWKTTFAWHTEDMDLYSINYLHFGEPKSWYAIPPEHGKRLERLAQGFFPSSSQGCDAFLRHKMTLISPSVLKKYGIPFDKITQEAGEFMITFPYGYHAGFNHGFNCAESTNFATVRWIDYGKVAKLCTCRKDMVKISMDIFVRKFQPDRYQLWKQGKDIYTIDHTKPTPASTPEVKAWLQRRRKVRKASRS
#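 System: N-terminal GST-fused human GASC-1 (KDM4C) fragment, residues 2-372; amount: enzyme final amount 10 nM; incubation: reaction 30 min RT, detection step 1 h RT; medium: HEPES buffer, pH 7.5, plus ascorbate; technique: LANCE TR-FRET, Eu antibody, ULight-streptavidin, EDTA, ex 340 nm, em 618/671 nm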
# Pf Dd2 inh: P. falciparum Dd2 growth inhibitors, primary screen, SYBR Green fluorescence, single dose replicates | 72 h; hits give low values | activity change, % at 10 µM | actives 2.3% (n = 94,000); in the data active means activity change below about -80%; inconclusive means no clear call, values can overlap the other calls
# T cruzi growth-2: T. cruzi intracellular proliferation inhibitors, confirmation, cell-based, NIH3T3 host, beta-gal parasite, luminescence, cherry-pick | actives 72% (n = 5,600) | shares compounds with T cruzi growth-1 | inhibition, % at 8.35 µM | T. cruzi beta-gal in NIH3T3, GalScreen luminescence, 90 h;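 active means mean replicate inhibition above about 95% and at least 55% of replicates individually reaching it, limit read from the data; inconclusive means only one of the two criteria is met; inactive means neither criterion is met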
# T cruzi growth-3: inhibitors of intracellular T. cruzi replication, confirmation, NIH3T3 host cells, beta-gal parasites, cherry-pick, set 2; shares compounds with T cruzi growth-1; T. cruzi beta-gal in NIH3T3, GalScreen luminescence, 90 h; inhibition, % at 2.09 µM; actives 21% (n = 5,600); AID 651740, 2012;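 active means mean inhibition above about 95%, with at least 55% of replicates also reaching it, limit read from the data; inconclusive means meets just one of the two conditions; inactive means meets neither condition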;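 further: plate controls were neutral control median for no effect and positive control median for full effect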
# 3T3 cytotox: cytotoxicity in mouse NIH/3T3 fibroblasts, confirmation, cytotoxicity control for T. cruzi proliferation inhibitor project, cell-based, cherry-pick, single point | shares compounds with T cruzi growth-1 | NIH/3T3 viability, CellTiter-Glo ATP luminescence, 90 h | cytotoxicity (signal decrease), % at 8.35 µM | actives 14% (n = 5,600) | AID 651742, 2012;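 active means mean signal decrease across replicates above about 35% based on untreated-well scatter, with enough replicates individually passing, limit read from the data; inconclusive means no rule stated though some were filed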;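 further: 0% = median of neutral control wells and 100% = median of positive control wells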
# NIH3T3 tox 2: NIH/3T3 fibroblast cytotoxicity, confirmation, cytotoxicity control, cell-based, cherry-pick, single point, set 2; shares compounds with T cruzi growth-1; NIH/3T3 viability, CellTiter-Glo ATP luminescence, 90 h; inhibition, % at 24.9 µM; actives 56% (n = 5,600);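 active means mean loss of cell viability signal at or above a set limit, and enough replicates individually reaching it; inconclusive means meets only the mean limit or only the replicate share; inactive means meets neither condition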;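 further: 0% = median of neutral control wells and 100% = median of positive control wells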
# * = called active by the depositor; ? = inconclusive; / = no result shown.
SMILES,IDH1 mut inh,T cruzi growth-1,KDM4C inh,Pf Dd2 inh,T cruzi growth-2,T cruzi growth-3,3T3 cytotox,NIH3T3 tox 2
C[C@H]1CCCCO[C@H](CN(C)S(=O)(=O)c2ccc(Cl)cc2)[C@@H](C)CN([C@@H](C)CO)C(=O)c2cc(NS(=O)(=O)c3cccs3)ccc2O1,/,113.9*,0.1,/,104.3*,62.4,8.0,-19.4
C[C@H]1CN([C@@H](C)CO)C(=O)c2cc(-c3ccc(C#N)cc3)cnc2O[C@H]1CN(C)Cc1cncnc1,1.7,/,3.3,5.2,/,/,/,/
CO[C@H](CN(C)S(=O)(=O)c1ccc(Cl)cc1)[C@H](C)CN(C(=O)Nc1ccccc1F)[C@H](C)CO,-0.2,-95.3,1.8,-24.8,/,/,/,/
C[C@@H]1CN([C@H](C)CO)C(=O)c2cccc(NC(=O)c3ccc(-c4nccs4)cc3)c2O[C@@H]1CN(C)Cc1ccc(C(F)(F)F)cc1,-12.0,106.1,-1.0,-46.3,/,/,/,/
Cc1ccccc1S(=O)(=O)N1CC[C@@H]2[C@@H](CO)Nc3ccc(-c4cccc(C#N)c4)cc3[C@@H]21,/,33.4,-2.5,-61.9,/,/,/,/
O=C(Nc1ccccc1)N1CCCCN2[C@H](CO)[C@H](c3ccc(C4=CCCCC4)cc3)[C@@H]2C1,/,?,0.6,8.1,115.3*,64.5,-6.9,93.6*
N#C[C@@H]1[C@@H](c2ccc(C#Cc3cccnc3)cc2)[C@@H](CO)N1C(=O)NC1CCCC1,/,/,/,5.5,/,/,/,/
C[C@H]1CN([C@@H](C)CO)S(=O)(=O)c2ccc(C3=CCCCC3)cc2O[C@@H]1CN(C)C(=O)C1CCCCC1,/,120.8*,0.7,-36.5,103.0*,98.8*,-12.2,105.0*
C[C@H](CO)N1C[C@H](C)[C@@H](CN(C)Cc2ccc(-c3ccccc3)cc2)Oc2ccc(NC(=O)Nc3cccc4ccccc34)cc2C1=O,/,101.6*,0.1,-15.6,106.2*,71.8,9.4,27.6
CCc1cnc(N2[C@H](C#N)[C@H](c3ccc(C#CC(C)C)cc3)[C@@H]2CO)s1,/,96.4*,-1.3,-38.0,100.5*,112.6*,6.2,0.2
C[C@H](O)C#Cc1cnc2c(c1)C(=O)N([C@@H](C)CO)C[C@H](C)[C@@H](CN(C)CC1CCCC1)O2,0.0,17.9,-0.8,23.1,/,/,/,/
Cc1ccccc1S(=O)(=O)N1CCCCN2[C@H](C1)[C@H](c1ccc(-c3cccc(F)c3)cc1)[C@@H]2CO,/,103.0*,-1.2,-33.1,102.7*,105.6*,-11.9,56.6*
CNC[C@@H]1Oc2cc(C#Cc3ccccn3)ccc2S(=O)(=O)N([C@@H](C)CO)C[C@H]1C,-0.9,105.2*,-3.2,-42.8,107.3*,72.9,-36.1,-22.1
C[C@H]1CCCCO[C@H](CN(C)Cc2ccc3c(c2)OCO3)[C@@H](C)CN([C@@H](C)CO)C(=O)c2cc(NC(=O)Nc3ccc(F)cc3)ccc2O1,2.0,109.4*,0.0,-75.0,101.9*,98.9*,28.1,104.3*
C[C@@H]1CN([C@@H](C)CO)C(=O)c2cc(NC(=O)Nc3ccc(F)cc3)ccc2O[C@@H](C)CCCCO[C@H]1CN(C)Cc1ccc(C(F)(F)F)cc1,-0.9,109.5*,-0.4,?,99.6*,112.2*,25.2,19.3
CCCN1C[C@H](C)[C@@H](OC)CN(C)C(=O)c2cc(NS(C)(=O)=O)ccc2OC[C@H]1C,/,-17.0,0.1,14.1,/,/,/,/
CO[C@@H]1CN(C)C(=O)c2ccc(NC(=O)NC3CCCCC3)cc2OC[C@@H](C)N(CCc2ccccc2)C[C@H]1C,0.2,117.8*,-0.5,-79.5,110.1*,50.6,21.6,10.3
COCC#Cc1ccc([C@H]2[C@H]3CN(C(=O)C4CCOCC4)CC(=O)N3[C@H]2CO)cc1,/,/,0.3,33.9,/,/,/,/
O=C(NCCCn1ccnc1)c1ccccc1I,14.2,/,/,/,/,/,/,/
COc1ccc(S(=O)(=O)N(C)C[C@H]2OCCCC[C@H](C)Oc3ccc(NC(=O)Nc4ccc(F)cc4)cc3C(=O)N([C@H](C)CO)C[C@@H]2C)cc1,/,?,-2.8,-41.3,105.1*,92.3,-0.1,17.9
O=C(NCC1CC1)[C@@H]1[C@@H](CO)[C@@H]2Cn3c(ccc(-c4cccnc4)c3=O)[C@H]1N2Cc1nccs1,/,-45.2,1.8,1.5,/,/,/,/
C[C@H](CO)N1C[C@H](C)[C@@H](CN(C)Cc2ccc3c(c2)OCO3)Oc2ccc(NC(=O)C3CCCCC3)cc2CC1=O,1.4,100.1*,1.7,-50.9,103.0*,70.3,4.6,28.2*
Cc1ccc(S(=O)(=O)N[C@@H]2CC[C@@H](CC(=O)NCc3ccccc3F)O[C@H]2CO)cc1,-0.5,24.1,2.0,4.5,/,/,/,/
C[C@H](CO)N1C[C@H](C)[C@H](CN(C)S(=O)(=O)c2ccc(F)cc2)OCCCC[C@H](C)Oc2ccc(NC(=O)Cc3ccccc3)cc2C1=O,-4.2,50.5,-0.5,-74.4,/,/,/,/
C[C@H](CO)N1C[C@H](C)[C@@H](CN(C)Cc2ccc(C(=O)Nc3ccccc3N)cc2)Oc2c(NC(=O)c3ccncc3)cccc2C1=O,/,?,-0.7,-45.8,101.6*,88.1,18.2,25.0*
C[C@@H]1CCCCO[C@H](CN(C)S(=O)(=O)c2ccc(F)cc2)[C@@H](C)CN([C@@H](C)CO)C(=O)c2cc(NS(=O)(=O)c3ccc(F)cc3)ccc2O1,-0.3,111.4*,-1.5,-70.0,103.0*,62.5,-4.4,19.2
O=S(=O)(c1cccs1)N1CCCCN2[C@H](C1)[C@@H](c1ccc(Br)cc1)[C@@H]2CO,/,102.7*,-0.2,13.6,103.7*,15.3,?,11.1

# Screening data deposited in PubChem BioAssay by Broad Institute.
